Test results as given in ChEMBL document CHEMBL4706497, “The structure-based optimization of δ-sultone-fused pyrazoles as selective BuChE inhibitors” (Eur J Med Chem, 2020).
Activity calls are given as the source filed them. The rule behind the calls is not given here.

Assays:
Cholinesterase [1] = target: T1, Cholinesterase (Equus caballus, UniProt P81908); test: Inhibition of equine serum BuChE using butyrylthiocholine iodide as substrate preincubated with enzyme for 20 mins followed by addition of substrate and measured after 20 mins by DTNB reagent based Ellman's method; type: cell-free
Method in brief: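 Enzyme at 0.036 U/mL in 0.1 M phosphate buffer pH 8, preincubated with inhibitor 20 min at 37 °C. Then 0.5 mM butyrylthiocholine iodide and 0.35 mM DTNB added, and A410 read after 20 min. IC50 taken graphically from log concentration vs % inhibition curves. Mean ± SEM of at least three independent experiments.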

[2] = Antioxidant activity assessed as free radical scavenging activity at 100 uM measured after 2 hrs under dark conditions by DPPH assay relative to control; type: functional
Method in brief: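 Each compound at 100 μM mixed with DPPH (140 μM) and incubated 2 h in the dark at 37 °C. Absorbance read at 520 nm. Reduction percentage = (1 − A_C/A₀) × 100%, with A_C and A₀ the absorbance with and without compound. Ascorbic acid served as standard.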

[3] = target: Acetylcholinesterase (AChE) (Electrophorus electricus, UniProt O42275); test: Inhibition of recombinant electric eel AChE using acetylthiocholine iodide as substrate at 20 uM preincubated with enzyme for 20 mins followed by addition of substrate and measured after 20 mins by DTNB reagent based Ellman's method; settings: probe acetylthiocholine iodide, time 40 min
Method in brief: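 Enzyme at 0.036 U/mL in 0.1 M phosphate buffer pH 8, preincubated 20 min at 37 °C with compound at 20 μM. Then 0.35 mM acetylthiocholine iodide and 0.35 mM DTNB added, and A410 read after 20 min. Percent inhibition compared with a no-inhibitor control.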

[4] = Octanol/Water partition coefficient, log P of the compound in PBS buffer at pH7.4 measured after 48 hrs by shake flask method; type: physicochemical; settings: pH 7.4
Method in brief: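 Shake-flask partition between equal volumes of n-octanol and PBS pH 7.4, pre-saturated by sonication and standing 24 h. Compound added, vessel sealed and shaken at 37 °C for 48 h to equilibrate, then phases analysed by HPLC.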

L02 [5] = test: Cytotoxicity against human L02 cells assessed as reduction in cell viability at 10 to 25 uM measured after 24 hrs by MTT assay; type: cell-based; settings: l02, 24 h, dose 10-25 µM
Method in brief: (§1)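 HepG2 and LO2 cells grown in DMEM with 10% FBS, penicillin/streptomycin, 37 °C, 5% CO2. Cells seeded at 1×10^4/well, cultured 24 h, then exposed 24 h to compound diluted in DMEM (range 1–50 μM). MTT 0.5 mg/mL added for 4 h, formazan dissolved in DMSO, OD read at 492 nm. Viability is given relative to medium-only blank (100%); three independent experiments.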

Cholinesterase [6] = target: T1, Cholinesterase; test: Mixed inhibition of equine serum BChE using butyrylthiolcholine iodide as substrate by Lineweaver-Burk plot analysis; type: cell-free
Method in brief: (§2)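 Run under the standard Ellman conditions (0.036 U/mL enzyme, pH 8, 37 °C). Six butyrylthiocholine concentrations (0.1–1 mM) crossed with inhibitor at 0, 0.02, 0.04 and 0.08 μM. Lineweaver-Burk plots and secondary plots used for mode of inhibition and Ki. Reversibility tested by varying enzyme at 0–0.72 U/mL at each inhibitor concentration.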

HepG2 [7] = test: Cytotoxicity against human HepG2 cells assessed as reduction in cell viability at 10 to 25 uM measured after 24 hrs by MTT assay; type: cell-based; settings: hepg2, 24 h, dose 10-25 µM; method in brief: as §1
HepG2 [8] = test: Cytotoxicity against human HepG2 cells assessed as reduction in cell viability at 50 uM measured after 24 hrs by MTT assay; type: cell-based; settings: hepg2, 24 h; method in brief: as §1
PC-12 = test: Neuroprotective activity against H2O2 induced cytotoxicity in […] cells assessed as cell viability preincubated for 3 hrs followed by addition of H2O2 measured after 24 hrs by MTT assay; type: functional, cell-based; settings: dose 6.25-25 µM, time 27.0 hrs
Method in brief: (§3)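 PC12 cells seeded at 1×10^4/well and incubated overnight. Pretreated 3 h with compound (1–25 µM), then medium replaced with fresh medium containing compound plus 100 µM H2O2 for a further 24 h. Viability read by MTT (0.5 mg/mL, 4 h), formazan dissolved in DMSO, OD at 492 nm, corrected for blank.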

[9] = Selectivity for equine serum BuChE over recombinant electric eel AChE
[10] = Neuroprotective activity against H2O2 induced cytotoxicity in […] cells assessed as cell viability at […] uM preincubated for 3 hrs followed by addition of H2O2 measured after 24 hrs by MTT assay; type: functional; settings: PC-12, time 27 hrs, read-out: Activity
[11] = target: Cholinesterase (Equus caballus) (UniProt P81908); test: Reversible inhibition of equine serum BChE using butyrylthiolcholine iodide as substrate at 0.02 to 0.08 uM by Lineweaver-Burk plot analysis; type: cell-free; settings: dose 0.02-0.08 µM; method in brief: as §2
[12] = Neuroprotective activity against H2O2 induced cytotoxicity in […] cells assessed as cell viability at 25 uM preincubated for 3 hrs followed by addition of H2O2 measured after 24 hrs by MTT assay; type: functional; settings: PC-12, time 27 hrs, read-out: Activity; method in brief: as §3
L02 [13] = test: Cytotoxicity against human L02 cells assessed as reduction in cell viability at 50 uM measured after 24 hrs by MTT assay; type: cell-based; settings: l02, 24 h; method in brief: as §1

T1 sequence (P81908 whole entry): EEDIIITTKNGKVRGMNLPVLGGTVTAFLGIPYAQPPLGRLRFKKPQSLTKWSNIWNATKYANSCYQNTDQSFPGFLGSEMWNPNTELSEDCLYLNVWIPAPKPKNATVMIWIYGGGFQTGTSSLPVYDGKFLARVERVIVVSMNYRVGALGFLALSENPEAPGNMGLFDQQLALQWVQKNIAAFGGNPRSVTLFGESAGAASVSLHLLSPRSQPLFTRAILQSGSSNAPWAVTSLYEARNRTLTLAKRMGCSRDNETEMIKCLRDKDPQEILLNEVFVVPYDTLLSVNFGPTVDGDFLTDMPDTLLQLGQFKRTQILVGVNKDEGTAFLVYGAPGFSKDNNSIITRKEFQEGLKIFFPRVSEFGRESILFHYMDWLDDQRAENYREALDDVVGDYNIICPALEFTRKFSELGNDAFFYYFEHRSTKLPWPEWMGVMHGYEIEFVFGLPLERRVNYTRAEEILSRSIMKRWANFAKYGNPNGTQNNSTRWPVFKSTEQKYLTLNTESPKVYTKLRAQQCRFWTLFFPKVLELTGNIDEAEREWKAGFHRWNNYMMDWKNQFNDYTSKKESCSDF
Acetylcholinesterase (AChE), sequence (O42275 whole entry): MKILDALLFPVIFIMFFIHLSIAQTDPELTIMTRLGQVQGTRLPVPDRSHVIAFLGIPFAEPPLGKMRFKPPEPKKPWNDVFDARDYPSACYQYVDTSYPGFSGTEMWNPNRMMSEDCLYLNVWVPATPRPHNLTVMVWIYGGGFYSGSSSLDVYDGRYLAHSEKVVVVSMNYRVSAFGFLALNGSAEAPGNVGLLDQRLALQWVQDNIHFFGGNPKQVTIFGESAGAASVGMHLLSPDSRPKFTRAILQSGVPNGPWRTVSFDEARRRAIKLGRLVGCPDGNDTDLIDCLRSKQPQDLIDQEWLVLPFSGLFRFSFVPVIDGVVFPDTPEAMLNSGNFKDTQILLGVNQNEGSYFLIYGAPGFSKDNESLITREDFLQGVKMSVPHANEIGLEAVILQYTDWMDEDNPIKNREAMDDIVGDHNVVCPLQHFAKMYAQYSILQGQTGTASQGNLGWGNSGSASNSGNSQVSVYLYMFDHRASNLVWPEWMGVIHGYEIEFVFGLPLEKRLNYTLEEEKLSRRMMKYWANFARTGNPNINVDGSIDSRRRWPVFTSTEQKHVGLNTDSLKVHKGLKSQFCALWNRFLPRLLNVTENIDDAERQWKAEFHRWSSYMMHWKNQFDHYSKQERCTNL
Cholinesterase (Equus caballus), sequence (P81908 whole entry): as the sequence (P81908 whole entry) above

Structure (SMILES) | IC50 (Cholinesterase [1]) [nM] | inhibition [2] [%] | other results
O=S1(=O)CCc2c(-c3ccc(F)cc3)nn(-c3ccccc3Cl)c2O1 | 130 | – | –
O=S1(=O)CCc2c(CN(CCO)Cc3cccc(F)c3)nn(-c3ccccc3F)c2O1 | 90 | 5 | –
COc1ccc(-c2nn(-c3ccc(Cl)cc3)c3c2CCS(=O)(=O)O3)cc1 | 8780 | – | –
O=S1(=O)CCc2c(-c3ccccc3)nn(-c3ccccc3Cl)c2O1 | 170 | – | –
CCN(Cc1ccc(F)cc1)Cc1nn(-c2ccccc2F)c2c1CCS(=O)(=O)O2 | 70 | 0.6 | –
Cc1nn(-c2ccccc2F)c2c1CCS(=O)(=O)O2 | 1190 | – | –
CN(Cc1ccc(Br)cc1)Cc1nn(-c2ccccc2F)c2c1CCS(=O)(=O)O2 | 70 | 0.2 | inhibition at 20 min, 20 µM [3]: 33.6%
CCN(Cc1ccccc1)Cc1nn(-c2ccccc2F)c2c1CCS(=O)(=O)O2 | 80 | 1.8 | logD at 48 h [4]: 2
O=S1(=O)CCc2c(CN(CCO)Cc3ccccc3)nn(-c3ccccc3Cl)c2O1 | 40 | – | –
O=S1(=O)CCc2c(CCl)nn(-c3ccccc3Cl)c2O1 | 200 | – | –
O=S1(=O)CCc2c(CN(CCO)Cc3ccc(Cl)cc3)nn(-c3ccccc3F)c2O1 | 90 | 10.2 | –
COCCN(Cc1ccccc1)Cc1nn(-c2ccccc2F)c2c1CCS(=O)(=O)O2 | 240 | 2.3 | –
CN(Cc1ccc(F)cc1)Cc1nn(-c2ccccc2F)c2c1CCS(=O)(=O)O2 | 40 | 5.7 | –
CCN(Cc1ccc(Br)cc1)Cc1nn(-c2ccccc2F)c2c1CCS(=O)(=O)O2 | 70 | 12.9 | –
CN(Cc1ccccc1)Cc1nn(-c2ccccc2Cl)c2c1CCS(=O)(=O)O2 | 70 | – | –
O=S1(=O)CCc2c(CN3CCN(Cc4ccccc4)CC3)nn(-c3ccccc3Cl)c2O1 | 460 | – | –
O=S1(=O)CCc2c(CN(CCO)Cc3cccc(Cl)c3)nn(-c3ccccc3F)c2O1 | 190 | 4.7 | –
O=S1(=O)CCc2c(-c3ccc(Cl)cc3)nn(-c3ccccc3F)c2O1 | 200 | – | –
O=S1(=O)CCc2c(CN3CCOCC3)nn(-c3ccccc3Cl)c2O1 | 410 | – | –
O=S1(=O)CCc2c(CN(CCO)Cc3ccc(F)cc3)nn(-c3ccccc3F)c2O1 | 8.3 | 5.5 | logD at 48 h [4]: 2.42
O=S1(=O)CCc2c(CN(CCO)Cc3ccccc3)nn(-c3ccccc3F)c2O1 | 40 | 5.4 | logD at 48 h [4]: 2.05
COCCN(Cc1ccc(Br)cc1)Cc1nn(-c2ccccc2F)c2c1CCS(=O)(=O)O2 | 150 | 4.8 | –
CCN(Cc1ccc(Cl)cc1)Cc1nn(-c2ccccc2F)c2c1CCS(=O)(=O)O2 | 40 | 4.2 | –
COCCN(Cc1ccc(Cl)cc1)Cc1nn(-c2ccccc2F)c2c1CCS(=O)(=O)O2 | 90 | 3.6 | –

Structure (SMILES) | IC50 (Cholinesterase [1]) [nM] | inhibition [2] [%] | other results
O=S1(=O)CCc2c(C3CC3)nn(-c3ccccc3Cl)c2O1 | 180 | – | –
Cc1ccc(CN(CCO)Cc2nn(-c3ccccc3F)c3c2CCS(=O)(=O)O3)cc1 | 170 | 5.2 | –
O=S1(=O)CCc2c(-c3ccc(Br)cc3)nn(-c3ccccc3Cl)c2O1 | 3690 | – | –
O=S1(=O)CCc2c(-c3ccc(F)cc3)nn(-c3ccccc3F)c2O1 | 160 | – | –
COCCN(Cc1ccc(F)cc1)Cc1nn(-c2ccccc2F)c2c1CCS(=O)(=O)O2 | 110 | 6.3 | –
O=S1(=O)CCc2c(CN(CCO)Cc3ccc(Cl)cc3Cl)nn(-c3ccccc3F)c2O1 | 90 | 1.8 | –
O=S1(=O)CCc2c(C3CC3)nn(-c3cccc(Cl)c3)c2O1 | 700 | – | –
COc1ccc(CN(CCO)Cc2nn(-c3ccccc3F)c3c2CCS(=O)(=O)O3)cc1OC | 560 | 5.5 | –
O=S1(=O)CCc2c(-c3ccc(Cl)cc3)nn(-c3ccccc3Cl)c2O1 | 1580 | – | –
O=S1(=O)CCc2c(-c3ccccc3)nn(-c3ccccc3F)c2O1 | 180 | – | –
CN1CCN(Cc2nn(-c3ccccc3F)c3c2CCS(=O)(=O)O3)CC1 | 2170 | – | –
O=S1(=O)CCc2c(CN3CCOCC3)nn(-c3ccccc3F)c2O1 | 150 | – | –
CCN(Cc1ccccc1)Cc1nn(-c2ccccc2Cl)c2c1CCS(=O)(=O)O2 | 50 | – | –
O=S1(=O)CCc2c(CN(CCO)Cc3cccc(Br)c3)nn(-c3ccccc3F)c2O1 | 330 | 0.8 | –
O=S1(=O)CCc2c(-c3ccc(Br)cc3)nn(-c3ccccc3F)c2O1 | 470 | – | –
O=S1(=O)CCc2c(C3CC3)nn(-c3cccc(F)c3)c2O1 | 370 | – | –
CN(Cc1ccc(Cl)cc1)Cc1nn(-c2ccccc2F)c2c1CCS(=O)(=O)O2 | 20 | 6.1 | –
CN1CCN(Cc2nn(-c3ccccc3Cl)c3c2CCS(=O)(=O)O3)CC1 | 2220 | – | –
O=S1(=O)CCc2c(CN(CCO)Cc3ccc(Br)cc3)nn(-c3ccccc3F)c2O1 | 7.7 | 22.2 | Activity (L02 [5]): Non-Toxic; Ki (Cholinesterase [6]): 24 nM; Activity (HepG2 [7]): Non-Toxic; logD at 48 h [4]: 1.93; inhibition at 20 min, 20 µM [3]: 43.3%; Activity (HepG2 [8]): 82.8%; Activity (PC-12): Dose-dependent effect; Selectivity Index [9]: > 2000; viability at […] [10]: 40.9%; inhibition [11]: Active; viability at 25 µM [12]: 49.6%; Activity (L02 [13]): 95.3%
O=S1(=O)CCc2c(CN3CCN(Cc4ccccc4)CC3)nn(-c3ccccc3F)c2O1 | 680 | – | –
CN(Cc1ccccc1)Cc1nn(-c2ccccc2F)c2c1CCS(=O)(=O)O2 | 80 | – | logD at 48 h [4]: 1.78
O=S1(=O)CCc2c(C3CC3)nn(-c3ccccc3F)c2O1 | 140 | – | logD at 48 h [4]: 2.09
O=S1(=O)CCc2c(CCl)nn(-c3ccccc3F)c2O1 | 190 | – | –
COc1ccc(CN(CCO)Cc2nn(-c3ccccc3F)c3c2CCS(=O)(=O)O3)cc1 | 260 | 3.2 | –
